The source of these data is article PMC13065758 (Nature Communications, 2026).

A short description of data set [1]: Plasma stability assay, human plasma. Format: in vitro ADME. In short, it runs like this:
(§1)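 Test compound was spiked at 10 μM into human or mouse plasma and incubated at 37 °C with shaking for 0, 30 or 120 min. Proteins were precipitated with acetonitrile containing 1 μM chlorpropamide internal standard and removed by centrifugation. Analyte/internal-standard area ratios were measured by LC-MS/MS and expressed as percent remaining versus 0 min.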

A short description of data set [2]: Plasma stability assay, mouse plasma. Format: in vitro ADME. In short, it runs like this: as §1

As for `CCN(CC)CCOC(=O)c1ccc(N)cc1` [Procaine], the share remaining (commonly the share of the starting amount still present when the sample was taken) at 2 h, 10 μM in data set [1] is 0.03%; in data set [2] it was 3.13%.
